{"data": "Measurements gathered from unrelated publications", "PIK3CA": "Phosphatidylinositol 4,5-bisphosphate 3-kinase catalytic subunit alpha isoform (PIK3CA, Homo sapiens, UniProt P42336)", "PIK3CA I800L": "Phosphatidylinositol 4,5-bisphosphate 3-kinase catalytic subunit alpha isoform (PIK3CA, Homo sapiens, UniProt P42336, I800L)", "PIK3CA M1043I": "Phosphatidylinositol 4,5-bisphosphate 3-kinase catalytic subunit alpha isoform (PIK3CA, Homo sapiens, UniProt P42336, M1043I)", "note": "Compare with care: the assays were run in different laboratories."}
{"Structure (SMILES)": "Cc1ccc(NC(=O)c2ccnc(C(F)(F)F)c2)cc1-c1cc(OCCO)nc(N2CCOCC2)c1", "target": "Phosphatidylinositol 4,5-bisphosphate 3-kinase catalytic subunit alpha isoform (PIK3CA, Homo sapiens, UniProt P42336, H1047Y)", "test": "binding", "setting": "1 µM", "measurement": "remaining binding", "result": "74%"}
{"Structure (SMILES)": "Cc1cc(O)c(-c2ccc([C@@H](C)CN(C)C)cc2)c2c1[nH]c(=O)c1sccc12", "target": "PIK3CA", "test": "enzyme activity, inhibitor", "setting": "0.1 µM", "measurement": "inhibition", "result": "-4.62%"}
{"Structure (SMILES)": "C=CC(=O)N1CCC[C@@H](n2nc(-c3ccc(Oc4ccccc4)cc3)c3c(N)ncnc32)C1", "target": "PIK3CA I800L", "test": "enzyme activity, inhibitor", "setting": "1 µM", "measurement": "inhibition", "result": "8%"}
{"Structure (SMILES)": "CCCCC(=O)Nc1ccc(-c2ccc3ncn(CCC)c(=O)c3c2)cn1", "target": "PIK3CA M1043I", "test": "binding, competition with immobilised ligand", "setting": "0.5 µM", "measurement": "remaining binding", "result": "91%"}
{"Structure (SMILES)": "CO[C@@H]1[C@H](N(C)C(=O)c2ccccc2)C[C@H]2O[C@]1(C)n1c3ccccc3c3c4c(c5c6ccccc6n2c5c31)C(=O)NC4", "target": "PIK3CA M1043I", "test": "enzyme activity, inhibitor", "setting": "1 µM", "measurement": "inhibition", "result": "1%"}
{"Structure (SMILES)": "COc1ccc2[nH]c3c4[nH]c5ccc(OC)cc5c4c4c(c3c2c1)C(=O)NC4=O", "target": "PIK3CA", "test": "binding", "setting": "1 µM", "measurement": "remaining binding", "result": "91%"}
{"Structure (SMILES)": "C1=C/COCc2cc(ccc2OCCN2CCCC2)Nc2nccc(n2)-c2cccc(c2)COC/1", "target": "PIK3CA I800L", "test": "binding", "setting": "0.1 µM", "measurement": "remaining binding", "result": "60%"}
{"Structure (SMILES)": "C[C@H]1CC[C@H](n2c3cnccc3c3cnc(Nc4ccc5c(n4)CCN(C(=O)CO)C5)nc32)CC1", "target": "Phosphatidylinositol 4,5-bisphosphate 3-kinase catalytic subunit alpha isoform (PIK3CA, Homo sapiens, UniProt P42336, E542K)", "test": "cell-free assay", "setting": "1 µM", "measurement": "remaining signal", "result": "100%"}
{"Structure (SMILES)": "CC#CC(=O)N1CCC[C@H]1c1nc(-c2ccc(C(=O)Nc3ccccn3)cc2)c2c(N)nccn12", "target": "Phosphatidylinositol 4,5-bisphosphate 3-kinase catalytic subunit alpha isoform (PIK3CA, Homo sapiens, UniProt P42336, C420R)", "test": "enzyme activity, inhibitor", "setting": "1 µM", "measurement": "inhibition", "result": "17%"}
{"Structure (SMILES)": "C#Cc1cc(-c2cc(Nc3nc(N[C@@H](C)c4ccc(F)cn4)ncc3Cl)n[nH]2)ccc1C=O", "target": "PIK3CA", "test": "enzyme activity, inhibitor", "setting": "0.2 µM", "measurement": "inhibition", "result": "7.89%"}
